The subject of one data set is Micrococcus luteus. As to the kind of experiment: Antibacterial activity against Micrococcus luteus ATCC 10240 after 20 hrs by broth microdilution assay. The data set is classed as functional. As to conditions: ATCC 10240, 20 h. The procedure, abridged:
(§1)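 Nutrient-broth overnight cultures diluted in 1% TSB; E. coli BL21AI 7.5 × 10^5 cells/well, M. luteus ATCC 10240 2 × 10^6 cells/well. Peptides serially 2-fold diluted in 1% TSB from 128 to typically 0.5 μg/mL. Incubation at 37 °C; A595 read after 20 ± 2 h. MIC is the lowest concentration with absorbance not above medium only. Triplicate.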
A general note: Dilution methods test growth across graded concentrations, often in twofold steps.

The subject of a further data set is Escherichia coli. Description: Antibacterial activity against Escherichia coli BL21 AI after 20 hrs by broth microdilution assay. The data set is classed as functional. The method, boiled down: as §1
For the next data set, the system named is SH-SY5Y. As to the kind of experiment: Cytotoxicity against human SH-SY5Y cells at 600 ug/ml after 24 hrs by MTT assay. The data set is classed as cell-based. The method, boiled down: (§2)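 HeLa (1.5 × 10^4/well, seeded overnight) or SH-SY5Y (2 × 10^4/well, differentiated 5 days with 10 μM trans-retinoic acid) in DMEM/Ham's F-12 with 5% or 15% FBS. Peptide added at 600 μg/mL for 24 h at 37 °C, 5% CO2. MTT 0.5 mg/mL for 4 h, then SDS/HCl for 16 h; A590 read against 650 nm. Normalized to PBS (100%); DMSO 12% as positive control.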

In the next data set the test system is HeLa. As to the kind of experiment: Cytotoxicity against human HeLa cells at 600 ug/ml after 24 hrs by MTT assay. The data set is classed as cell-based. The procedure, abridged: as §2
In general terms: Tetrazolium assays rely on reduction of a dye to a coloured formazan, in cell work by metabolically active cells.

For the compound H-VDKPPYLPRPRPPRRIYNNR-OH, the MIC – broadly, the least concentration at which growth counts as inhibited – in the data set on Micrococcus luteus stood at 16 µg/mL; in the data set with Escherichia coli it was 8 µg/mL.

Take H-VDKPPYLPRPRPPRRIYN-OH: the MIC with Micrococcus luteus is 128 µg/mL; in the data set on Escherichia coli, 64 µg/mL.

Consider H-VDKPPYLPRPRPPRRIYNRN-OH, for which the MIC with Micrococcus luteus is 16 µg/mL; against Escherichia coli, 8 µg/mL.

Take H-VDKPPYLPRPRPPRRIYNNR-NH2: the MIC against Micrococcus luteus and in the data set on Escherichia coli was 8 µg/mL each time.

Take `CC[C@H](C)[C@H](NC(=O)[C@H](Cc1ccc(O)cc1)NC(=O)[C@@H](NC(=O)[C@@H]1CCCN1C(=O)[C@H](CCCNC(=N)N)NC(=O)[C@H](CC(N)=O)NC(=O)[C@H](CC(N)=O)NC(=O)CN)C(C)C)C(=O)N1CCC[C@H]1C(=O)N[C@@H](CCC(N)=O)C(=O)N1CCC[C@H]1C(=O)N[C@@H](CCCNC(=N)N)C(=O)N1CCC[C@H]1C(=O)N1CCC[C@H]1C(=O)N[C@@H](Cc1cnc[nH]1)C(=O)N1CCC[C@H]1C(=O)N[C@@H](CCCNC(=N)N)C(=O)N[C@@H](CC(C)C)C(=O)O` [APIDAECIN]: the Activity entry in the data set on SH-SY5Y and in the data set on HeLa was “Non-toxic” in each case.

For H-VDKPPYLPRPTPPRRIYNNR-OH, the MIC in the data set with Micrococcus luteus came out at 64 µg/mL; with Escherichia coli it was 128 µg/mL.

With H-VDKPPYLPRPPPPRRIYNNR-OH, the MIC against Micrococcus luteus came out at 64 µg/mL; in the data set on Escherichia coli, 128 µg/mL.
